Data on 45 compounds can be found in ChEMBL document CHEMBL3227993, “Studies on 3-substituted 1,2-benzisoxazole derivatives. 6. Syntheses of 3-(sulfamoylmethyl)-1,2-benzisoxazole derivatives and their anticonvulsant activities” (J Med Chem, 1979).

The test system of data set [1] is Mus musculus. The data set can be described thus: Anticonvulsant activity in STD-dd mouse assessed as protection against hind-limb extensor component of maximal electroshock seizure at 100 mg/kg, po administered via gavage measured 2 hrs after drug dosing. Also noted: dose 100 mg/kg. Format: functional, organism-based. The procedure, abridged: (§1)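 Mice dosed by gavage as a suspension in 5% tragacanth solution. Maximal electroshock was given as 60-Hz, 25-mA current for 0.2 s through corneal electrodes, 2 h after dosing. Protection was scored as prevention of hind-limb extension. Preliminary screen used 100 mg/kg. For ED50, groups of ten mice per dose level at ≥4 dose levels, with values calculated by Litchfield–Wilcoxon.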

A short description of data set [2]: Neurotoxicity in po dosed STD-dd mouse assessed as muscle incoordination administered via gavage by rotarod test. Format: toxicity, organism-based, Muscle tissue. The settings on record: in vivo. The procedure, abridged: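 Gavage dosing as a suspension in 5% tragacanth solution, with ten mice per dose level at ≥4 levels. Rotarod test 2 h after dosing used a horizontal rod 2.5 cm in diameter rotating at 11 rpm. Minimal neurotoxicity end point was muscle incoordination, i.e. inability to stay on the rod. NTD50 was calculated by Litchfield–Wilcoxon.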

Data set [3] deals with Mus musculus. The data set can be described thus: Anticonvulsant activity in po dosed STD-dd mouse assessed as protection against hind-limb extensor component of maximal electroshock seizure administered via gavage measured 2 hrs after drug dosing. Format: functional. The procedure, abridged: as §1

Structures are written as SMILES. Calls of active or inactive are those of the source. The rule behind the calls is not given here.

With `CN(C)CCCNS(=O)(=O)Cc1noc2ccccc12`, the result in the data set with Mus musculus [1] was inactive.

As for `CN(C)NS(=O)(=O)Cc1noc2ccccc12`, the result in the data set on Mus musculus [1] was inactive.

As for `CCNS(=O)(=O)Cc1noc2ccccc12`, the TD50 in data set [2] is 223 mg/kg. In addition, the 50% effective dose (ED50) in the data set with Mus musculus [3] is 39 mg/kg.

`O=S(=O)(Cc1noc2ccccc12)N1CCOCC1`: the result with Mus musculus [1] was inactive.

Turning to `O=S(=O)(Cc1noc2ccccc12)NCCO`, the result in the data set with Mus musculus [1] was inactive.

Regarding `CN(C)S(=O)(=O)Cc1noc2ccccc12`, the ED50 in the data set with Mus musculus [3] was 37 mg/kg.

For `O=C1NC(=O)C(c2ccccc2)(c2ccccc2)N1` [PHENYTOIN], the TD50 in data set [2] was 111 mg/kg. Besides, in the data set on Mus musculus [3], the ED50 worked out at 10 mg/kg.

Take `NS(=O)(=O)Cc1noc2ccc(Br)cc12`: the TD50 in data set [2] stood at 60 mg/kg. In the data set on Mus musculus [3], the median effective dose (ED50) turned out to be 14 mg/kg.

For `NS(=O)(=O)Cc1noc2cc(F)ccc12`, the median effective dose (ED50) in the data set on Mus musculus [3] amounted to 19 mg/kg.

For the compound `O=S(=O)(Cc1noc2ccccc12)Nc1ccccc1`, the outcome in the data set on Mus musculus [1] was inactive.

For `NS(=O)(=O)Cc1noc2ccc([N+](=O)[O-])cc12`, the outcome in the data set with Mus musculus [1] was inactive.

Take `NS(=O)(=O)CCCc1noc2ccccc12`: in the data set on Mus musculus [3], the ED50 turned out to be 39 mg/kg.

`CNS(=O)(=O)Cc1noc2ccc(Cl)cc12`: in data set [2], the TD50 worked out at 60 mg/kg. For the same compound, the ED50 in the data set on Mus musculus [3] worked out at 20 mg/kg.

For the compound `CN1CCN(S(=O)(=O)Cc2noc3ccc(F)cc23)CC1`, in data set [2], the TD50 worked out at 142 mg/kg. For the same compound, in the data set on Mus musculus [3], the ED50 is 100 mg/kg.

For `CN(C)S(=O)(=O)Cc1noc2ccc(F)cc12`, in data set [2], the TD50 came out at 350 mg/kg. The 50% effective dose (ED50) in the data set on Mus musculus [3] was 32 mg/kg.

On to `NS(=O)(=O)Cc1noc2ccccc12` [ZONISAMIDE], for which, in the data set on Mus musculus [3], the ED50 worked out at 20 mg/kg.

As to `NNS(=O)(=O)Cc1noc2ccccc12`, the result in the data set on Mus musculus [1] was inactive.

For the compound `CC(C)NS(=O)(=O)Cc1noc2ccc(Br)cc12`, the TD50 in data set [2] turned out to be 93 mg/kg. For the same compound, the ED50 in the data set with Mus musculus [3] was determined as 22 mg/kg.

For the compound `CC(C)NS(=O)(=O)Cc1noc2ccc(F)cc12`, in data set [2], the TD50 came to 109 mg/kg. The 50% effective dose (ED50) in the data set on Mus musculus [3] stood at 38 mg/kg.

Turning to `CCNS(=O)(=O)Cc1noc2ccc(Cl)cc12`, the ED50 in the data set with Mus musculus [3] was found to be 21 mg/kg.

With `CN1CCN(S(=O)(=O)Cc2noc3ccc(Br)cc23)CC1`, the TD50 in data set [2] turned out to be 87 mg/kg. Also, the ED50 in the data set with Mus musculus [3] stood at 88 mg/kg.

As to `CCC1(CC)C(=O)NC(=O)N(C)C1=O` [METHARBITAL], in data set [2], the TD50 was 87.9 mg/kg. The ED50 with Mus musculus [3] came out at 60.8 mg/kg.

As to `CNS(=O)(=O)Cc1noc2ccc(F)cc12`, in data set [2], the TD50 was 168 mg/kg. For the same compound, the median effective dose (ED50) with Mus musculus [3] turned out to be 35 mg/kg.

Take `CC(C)NS(=O)(=O)Cc1noc2ccccc12`: the TD50 in data set [2] came to 340 mg/kg. Also, the ED50 in the data set with Mus musculus [3] came out at 56 mg/kg.

As for `O=S(=O)(Cc1noc2ccccc12)NO`, the median effective dose (ED50) in the data set with Mus musculus [3] was determined as 32 mg/kg.

Turning to `CCNS(=O)(=O)Cc1noc2ccc(Br)cc12`, in data set [2], the TD50 turned out to be 66 mg/kg. For the same compound, the ED50 in the data set on Mus musculus [3] was determined as 18 mg/kg.

Turning to `COC(=O)c1ccccc1NS(=O)(=O)Cc1noc2ccccc12`, the result in the data set on Mus musculus [1] was inactive.

As to `COc1ccc2onc(CS(N)(=O)=O)c2c1`, in the data set with Mus musculus [1], the outcome was inactive.

`CCNS(=O)(=O)Cc1noc2ccc(F)cc12`: the TD50 in data set [2] worked out at 200 mg/kg. In addition, in the data set on Mus musculus [3], the ED50 came to 32 mg/kg.

`O=S(=O)(Cc1noc2ccccc12)N1CCN(c2ccccc2)CC1`: the result in the data set on Mus musculus [1] was inactive.

On to `CNS(=O)(=O)Cc1noc2ccc(Br)cc12`, for which the ED50 with Mus musculus [3] is 15 mg/kg.

Consider `CN1CCN(S(=O)(=O)Cc2noc3ccccc23)CC1`, for which, in the data set with Mus musculus [3], the 50% effective dose (ED50) stood at 57 mg/kg.

Turning to `NS(=O)(=O)Cc1noc2ccc(Cl)cc12`, in data set [2], the TD50 amounted to 52 mg/kg. For the same compound, the 50% effective dose (ED50) in the data set with Mus musculus [3] was determined as 14 mg/kg.

On to `CC(C)NS(=O)(=O)Cc1noc2ccc(Cl)cc12`, for which, in the data set with Mus musculus [3], the ED50 came out at 100 mg/kg.

`CNS(=O)(=O)Cc1noc2ccccc12`: the ED50 in the data set on Mus musculus [3] worked out at 23 mg/kg.

On to `O=S(=O)(Cc1noc2ccccc12)N1CCCCC1`, for which the result with Mus musculus [1] was inactive.

As to `Cc1cccc2c(CS(N)(=O)=O)noc12`, in the data set with Mus musculus [1], the result was inactive.

Take `CN(C)S(=O)(=O)Cc1noc2ccc(Br)cc12`: the TD50 in data set [2] is 100 mg/kg. Further, in the data set on Mus musculus [3], the 50% effective dose (ED50) amounted to 45 mg/kg.

With `NS(=O)(=O)Cc1noc2ccc(F)cc12`, the ED50 in the data set with Mus musculus [3] was determined as 15 mg/kg.

For the compound `NS(=O)(=O)CCc1noc2ccccc12`, the median effective dose (ED50) with Mus musculus [3] is 26 mg/kg.

Regarding `CCCNS(=O)(=O)Cc1noc2ccccc12`, the result in the data set on Mus musculus [1] was inactive.

As for `Cc1ccc2onc(CS(N)(=O)=O)c2c1`, in the data set with Mus musculus [1], the outcome was inactive.

For the compound `O=S(=O)(Cc1noc2ccccc12)NCc1ccccc1`, the result in the data set on Mus musculus [1] was inactive.

For `O=S(=O)(Cc1noc2ccccc12)N1CCN(Cc2ccccc2)CC1`, in the data set with Mus musculus [1], the result was inactive.

With `CN(C)S(=O)(=O)Cc1noc2ccc(Cl)cc12`, in data set [2], the TD50 was 250 mg/kg. The median effective dose (ED50) with Mus musculus [3] turned out to be 57 mg/kg.
